Reference: ChEMBL document CHEMBL2311323, “Synthesis and biological evaluation of N-alkyl-N-(4-methoxyphenyl)pyridin-2-amines as a new class of tubulin polymerization inhibitors” (Bioorg Med Chem, 2013)

Columns and labels:
A549 [1] = test: Growth inhibition of human A549 cells by SRB assay; assay type: functional
Summary of the method: (§1)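 Sulforhodamine B staining of human tumor cell lines: A-549 lung carcinoma, KB nasopharyngeal epidermoid carcinoma, P-gp-expressing vincristine-resistant KB (KBVIN) and DU145 prostate cancer. GI50 is the molar concentration giving 50% growth inhibition, reported as mean ± SD from at least triplicate runs.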

KB [2] = test: Growth inhibition of human KB cells by SRB assay; assay type: functional; summary of the method: as §1
DU-145 [3] = test: Growth inhibition of human DU145 cells by SRB assay; assay type: functional; summary of the method: as §1
[4] = Growth inhibition of human KBVIN cells by SRB assay; assay type: functional; summary of the method: as §1
A549 [5] = test: Growth inhibition of human A549 cells at 20 ug/mL by SRB assay; assay type: functional; settings: read-out: GI; summary of the method: as §1
DU-145 [6] = test: Growth inhibition of human DU145 cells at 20 ug/mL by SRB assay; assay type: functional; settings: read-out: GI; summary of the method: as §1
KB [7] = test: Growth inhibition of human KB cells at 20 ug/mL by SRB assay; assay type: functional; settings: read-out: GI; summary of the method: as §1
[8] = Growth inhibition of human KBVIN cells at 20 ug/mL by SRB assay; assay type: functional; settings: read-out: GI; summary of the method: as §1
Tubulin = test: Inhibition of tubulin assembly (unknown origin) pre-incubated with compound for 15 mins before GTP addition measured after 20 mins at 30 degC post GTP addition by turbidimetry; assay type: protein-complex assay, Homo sapiens
Summary of the method: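 Turbidity at 350 nm. Tubulin at 1.0 mg/mL (10 µM) was preincubated with varying compound concentrations for 15 min at 30 °C without GTP. Samples were chilled on ice and 0.4 mM GTP added, then moved to 0 °C cuvettes. After a rapid jump to 30 °C, assembly was followed for 20 min. IC50 is the concentration halving the turbidity increase relative to control.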

Tubulin (Homo sapiens) = Tubulin (Homo sapiens) (UniProt P68371+Q9H4B7+P0DPH7+P68366+Q13509+Q71U36+P04350+Q3ZCM7+P07437+P68363+Q9BQE3+Q6PEY2+Q13885+Q9BVA1+Q9BUF5); test: Inhibition of [3H]colchicine binding to tubulin (unknown origin) at 5 uM incubated for 10 mins at 37 degC; assay type: protein-complex assay

GI50 (A549 [1]) [nM]	GI50 (KB [2]) [nM]	GI50 (DU-145 [3]) [nM]	IC50 (Tubulin) [nM]	inhibition (Tubulin (Homo sapiens)) [%]	Compound	GI50 [4] [nM]	inhibition of growth at 20 µg/mL (A549 [5]) [%]	inhibition of growth at 20 µg/mL (DU-145 [6]) [%]	inhibition of growth at 20 µg/mL (KB [7]) [%]	inhibition of growth at 20 µg/mL [8] [%]
1460	1520	1300			CCOC(=O)c1ccc(C(F)(F)F)nc1N(C)c1ccc(OC)cc1	1300				
1810	1800	1430			CCOC(=O)c1ccc(Cl)nc1N(C)c1ccc(OC)cc1	1430				
					COc1ccc(N(c2nc(Cl)ccc2[N+](=O)[O-])C2CCCC2)cc1		< 50	< 50	< 50	< 50
4420	2920	3350			COc1ccc(N(C)c2nc(C)ccc2[N+](=O)[O-])cc1	4190				
3150	4010	2450			COC(=O)c1ccc(OC)nc1N(C)c1ccc(OC)cc1	4020				
18400	16000	15000			COc1ccc(N(C)c2nc(Cl)ccc2[N+](=O)[O-])cc1OC	16500				
3330	2610	2690			C=CCN(c1ccc(OC)cc1)c1nc(Cl)ccc1[N+](=O)[O-]	3150				
					COc1ccc(N(C)c2nc(C(F)(F)F)ccc2-c2nnn[nH]2)cc1		< 50	< 50	< 50	< 50
3000	2890	2220			COC(=O)c1ccc(N(C)c2nc(Cl)ccc2[N+](=O)[O-])cc1	2870				
					CN(c1ccc(OC(F)(F)F)cc1)c1nc(Cl)ccc1[N+](=O)[O-]		< 50	< 50	< 50	< 50
3430	1360	1670			CNc1ccc(C(=O)OC)c(N(C)c2ccc(OC)cc2)n1	920				
230	260	210	1400	80	COC(=O)c1ccc(Cl)nc1N(C)c1ccc(OC)cc1	200				
1820	1470	1160			COc1ccc(N(C)c2nc(C(F)(F)F)ccc2-c2nnnn2C)cc1	1260				
2200	1780	1550			COc1ccc(N(C)c2nc(Cl)ccc2[N+](=O)[O-])cc1	1860				
1200	1640	1290			COCc1ccc(C(F)(F)F)nc1N(C)c1ccc(OC)cc1	1430				
					COc1ccc(N(C)c2nc(C(F)(F)F)ccc2C(=O)OC(C)C)cc1		< 50	< 50	< 50	< 50
7210	15300	10700			COc1ccc(N(C)c2nc(C(F)(F)F)ccc2C#N)cc1	7910				

GI50 (A549 [1]) [nM]	GI50 (KB [2]) [nM]	GI50 (DU-145 [3]) [nM]	IC50 (Tubulin) [nM]	inhibition (Tubulin (Homo sapiens)) [%]	Compound	GI50 [4] [nM]	inhibition of growth at 20 µg/mL (A549 [5]) [%]	inhibition of growth at 20 µg/mL (DU-145 [6]) [%]	inhibition of growth at 20 µg/mL (KB [7]) [%]	inhibition of growth at 20 µg/mL [8] [%]
8.18	7.77	6.5			CC(=O)O[C@H]1C(=O)[C@@]2(C)[C@H]([C@H](OC(=O)c3ccccc3)[C@]3(O)C[C@H](OC(=O)[C@H](O)[C@@H](NC(=O)c4ccccc4)c4ccccc4)C(C)=C1C3(C)C)[C@]1(OC(C)=O)CO[C@@H]1C[C@@H]2O [PACLITAXEL]	1800				
24000	22100	21400			CN(c1ccc(C#N)cc1)c1nc(Cl)ccc1[N+](=O)[O-]	27000				
20400	22100	20400			COc1ccc(N(C)c2nc(Cl)ccc2C#N)cc1	18100				
					COc1ccc(N(C)c2nc(C(F)(F)F)ccc2C(=O)O)cc1		< 50	< 50	< 50	< 50
					CNC(=O)c1ccc(Cl)nc1N(C)c1ccc(OC)cc1		< 50	< 50	< 50	< 50
					CNC(=O)c1ccc(C(F)(F)F)nc1N(C)c1ccc(OC)cc1		< 50	< 50	< 50	< 50
3250	2260	1960			COc1ccc(N(C)c2nc(Cl)ccc2CO)cc1	2120				
22000	14500	17800			COc1ccc(N(C)c2nc(Cl)ccc2C(=O)OC(C)C)cc1	17300				
4500	4530	4450			CNc1ccc([N+](=O)[O-])c(N(C)c2ccc(OC)cc2)n1	9630				
300	330	250	1500	88	COCc1ccc(Cl)nc1N(C)c1ccc(OC)cc1	200				
350	410	250	1700	82	COC(=O)c1ccc(C(F)(F)F)nc1N(C)c1ccc(OC)cc1	190				
2130	1920	1710			COc1ccc(N(C)c2nc(C(F)(F)F)ccc2CO)cc1	1750				
11800	14300	11200			COc1ccc(N(C(C)=O)c2nc(Cl)ccc2[N+](=O)[O-])cc1	13900				
					COc1ccc(N(C)c2nc(Cl)ccc2C(=O)O)cc1		< 50	< 50	< 50	< 50
3270	3310	2700			COc1ccc(N(C)c2nc(OC)ccc2[N+](=O)[O-])cc1	2830				
					COc1cc(N(C)c2nc(Cl)ccc2[N+](=O)[O-])cc(OC)c1OC		< 50	< 50	< 50	< 50
